Legend:
[1] = system: Jurkat; assay: Inhibition of NFAT-mediated luciferase gene transcription in human jurkat J77 cell line after 6 hrs; type: functional, cell-based
Method in brief: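 Jurkat J77 cells electroporated (300 V, 800 μF) with NFAT-luciferase plasmid (four NFAT sites), grown 24 h in FBS-RPMI. Pretreated 1 h with compound (0.1-1000 μM, DMSO stocks), then stimulated with PMA plus anti-CD3 (2 μg/well) for 6 h. Lysate luciferase read; sigmoidal fit of RLU vs log concentration, IC50 = 50% drop versus DMSO control; mean ± S.E., n = 4.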

[2] = system: Panel NCI-62 (62 carcinoma cell lines); assay: Antiproliferative activity against human NCI62 cell line after 48 hrs; type: functional
Method in brief: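 NCI 60-panel screen (62 cell lines): cells grown 24 h in supplemented RPMI 1640, then exposed to drug 48 h at 5 concentrations, 10^-8 to 10^-4 M. Stopped with cold trichloroacetic acid, fixed, sulforhodamine B stained, bound dye solubilized and absorbance read. Growth inhibition from time-zero, control and treated absorbances; GI50 as mean ± S.D. across 62 lines.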

SMILES	IC50 [1]	GI50 [2]
CC(NC(=O)Cc1ccc(OP(=O)(OCc2ccc([N+](=O)[O-])o2)N(C)CCCCCl)cc1)c1ccc(OCC2CCCCC2)c(C(N)=O)c1 (stereo not given)	9 µM	3 µM
CC(NC(=O)Cc1ccc(NP(=O)(OCc2ccc([N+](=O)[O-])o2)N(C)CCCCCl)cc1)c1ccc(OCC2CCCCC2)c(C(N)=O)c1 (stereo not given)	20 µM	
CC(=O)N[C@@H](Cc1ccc(OP(=O)(OCc2ccc([N+](=O)[O-])o2)N(C)CCCCCl)cc1)C(=O)NC(C)c1ccc(OCC2CCCCC2)c(C(N)=O)c1 (stereo not given in full)	21 µM	6 µM
CC(NC(=O)c1ccc(NP(=O)(OCc2ccc([N+](=O)[O-])o2)N(C)CCCCCl)cc1)c1ccc(OCC2CCCCC2)c(C(N)=O)c1 (stereo not given)	16 µM	18 µM
CC(NC(=O)c1ccc(OP(=O)(OCc2ccc([N+](=O)[O-])o2)N(C)CCCCCl)cc1)c1ccc(OCC2CCCCC2)c(C(N)=O)c1 (stereo not given)	31 µM	12 µM
CC(=O)N[C@@H](Cc1ccc(NP(=O)(OCc2ccc([N+](=O)[O-])o2)N(C)CCCCCl)cc1)C(=O)NC(C)c1ccc(OCC2CCCCC2)c(C(N)=O)c1 (stereo not given in full)	28 µM	

Source: ChEMBL document CHEMBL1148508, “Design and synthesis of phosphotyrosine peptidomimetic prodrugs” (J Med Chem, 2006)
